NSD2 inh = blocks human histone methyltransferase NSD2; O96028; NSD2 peptide methylation, AlphaScreen, 120 min; inhibition, % at 12.5 µM; hit rate 0.54% among 310,000
DYRK1A inh = Dyrk1A (rat) kinase inhibition; ADP-Glo luminescence, NFATc1 peptide; inhibition, % at 12.5 µM; hit rate 0.43% among 310,000; AID 504441
dFosB act-1 = mouse delta FosB homodimer activation | purified delta FosB, TAMRA-CDK5 oligo fluorescence polarization; percent of positive-control signal above neutral wells | hit rate 0.99% among 340,000 | activation, % at 25 µM | P13346;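 active = mean activation above about 17%, with every replicate also reaching it, limit read from the data, passing the limit was not always enough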
SR-BI HDL uptake = blocks mouse SR-BI lipid uptake from DiI-HDL; hit rate 0.96% among 320,000; inhibition, % at 12.5 µM; Q61009; ldlA[mSR-BI] CHO cells, DiI-HDL uptake fluorescence, 3 h; AID 488896;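 active = mean replicate inhibition of at least 70% and a set share of replicates each scoring 70 or more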
Target sequence (Q61009 whole entry, looked up): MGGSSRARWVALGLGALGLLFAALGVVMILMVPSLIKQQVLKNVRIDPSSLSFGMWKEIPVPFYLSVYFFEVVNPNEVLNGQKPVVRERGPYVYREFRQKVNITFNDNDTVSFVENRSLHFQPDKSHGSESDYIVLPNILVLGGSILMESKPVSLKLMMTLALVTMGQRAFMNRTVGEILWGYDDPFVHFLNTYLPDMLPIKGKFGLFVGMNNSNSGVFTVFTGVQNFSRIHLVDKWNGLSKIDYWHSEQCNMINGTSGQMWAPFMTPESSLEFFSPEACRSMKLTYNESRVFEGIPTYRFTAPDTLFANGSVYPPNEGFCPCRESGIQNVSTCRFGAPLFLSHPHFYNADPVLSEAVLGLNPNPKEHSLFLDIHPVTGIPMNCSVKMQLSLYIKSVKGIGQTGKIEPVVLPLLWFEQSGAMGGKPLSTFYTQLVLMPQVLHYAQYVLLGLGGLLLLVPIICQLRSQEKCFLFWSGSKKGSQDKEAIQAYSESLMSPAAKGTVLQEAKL
SR-BI uptake up = SR-BI HDL lipid transfer activation; CHO ldlA[mSR-BI] cells, DiI-HDL uptake fluorescence, 3 h; 100 = double the neutral-control signal; activation, % at 12.5 µM; hit rate 0.096% among 320,000; AID 504775;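 active = mean replicate activation of at least 60% and every replicate at or above 60%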
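Test system: SR-BI-overexpressing, LDLR-lacking CHO cells. Measured by: DiI fluorescence, bottom read. Medium: Ham's F12 with 0.5% BSA, HEPES 25 mM, pH 7.4. Timing: 3 h uptake period with compound, 37 °C.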
CDK5 inh = CDK5/p35 (human) kinase inhibition | Q00535+Q15078 | Recombinant CDK5/p35, ADP-Glo luminescence, 60 min | inhibition, % at 10 µM | hit rate 0.01% among 330,000;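 active = highest replicate inhibition of at least 50% and at least 75% of replicates reaching 50%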
dFosB act-2 = enhances mouse delta FosB homodimer binding to DNA; shares compounds with dFosB act-1; purified delta FosB, TAMRA-CDK5 oligo fluorescence polarization; normalised: neutral wells 0, positive control 100; activation, % at 24.9 µM; 2,400 tested, under 10 active; AID 588690;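 active = highest replicate activation at or above 34% and every replicate reaching that threshold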;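 also: higher polarization means more probe DNA bound by delta FosB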
A number is an active result; i = inactive; ? = inconclusive; nt = not tested or not shown; ! = a repeat was not active. Only some compounds are listed: those with a hit (about 2.5% of all), similar ones and a draw of the others. Rule as the data show it, unless noted: active = inhibition above about 50%; inactive = the rest.

SMILES | NSD2 inh | DYRK1A inh | dFosB act-1 | SR-BI HDL uptake | SR-BI uptake up | CDK5 inh | dFosB act-2
Cc1cc2cc(CNC(=O)c3ccc(S(=O)(=O)N4CCCC4)cc3)ccc2n1C | nt | i | i | i | i | i | nt
O=C(N/N=C/c1cccnc1)c1cccc(NC(=O)c2cccc(Br)c2)c1 | i | i | 45 | i | i | i | i
CCOc1cccc2sc(N(CCN(C)C)C(=O)/C=C/c3cccs3)nc12 | i | i | i | i | i | i | nt
CCCc1cc(=O)oc2cc(C)cc(OCC(=O)N3CCC(C(=O)O)CC3)c12 | nt | i | i | i | i | i | nt
S=C(Nc1ccccc1)c1nc2ccccc2s1 | nt | i | i | i | i | i | nt
Cc1cccc(NC(=O)NNC(=O)c2cc(-c3ccccc3Cl)nc3ccccc23)c1 | i | i | 20.5 | i | i | i | i
Nc1nonc1-n1nnc(C(=O)N/N=C/c2ccccc2Cl)c1-c1ccc2c(c1)OCO2 | i | i | 25 | i | i | i | i
COc1ccc(C(O)c2nc(-c3ccc(OC)c(OC)c3)cs2)cc1 (stereo unspecified) | i | nt | nt | nt | nt | nt | nt
COc1ccccc1NC(=O)NNC(=O)COc1ccc2ccccc2c1 | i | i | 21 | i | i | i | i
Cc1ccc(C(=O)Nc2nc3ccc(S(C)(=O)=O)cc3s2)cc1C | i | i | i | i | i | i | nt
CCOc1ccc(NC(=O)Cn2nnc(-c3ccccc3NC(=O)C3CC3)n2)cc1 | i | i | 60 | i | i | i | i
Nc1ccc(S(=O)(=O)Nc2nccc(/C=C/c3ccc(Cl)cc3Cl)n2)cc1 | i | i | 40 | i | i | i | i
CCC(NC(=O)c1cccc2c1C(=O)N(Cc1cccnc1)C2)c1ccccc1 (stereo unspecified) | i | nt | nt | nt | nt | nt | nt
COc1ccccc1Cn1c(/C=C/c2ccccc2)nc2ccccc21 | i | i | i | i | i | i | nt
Cc1ccc(/C=N/NC(=O)c2nnn(-c3nonc3N)c2CSc2ccccc2)cc1 | i | i | 24 | i | i | i | i
Cc1ccc(NC(=O)Cc2ccc(OC(F)F)cc2)c(S(=O)(=O)N2CCOCC2)c1 | i | nt | nt | nt | nt | nt | nt
COc1ccc(C(=O)Nc2ccccc2-c2nnn(CC(=O)Nc3ccc4c(c3)OCCO4)n2)cc1 | i | nt | 33 | i | i | i | i
O=C(CNC(=O)c1cccc(Br)c1)N/N=C/c1ccc2c(c1)OCO2 | i | i | 18 | i | i | i | i
Cc1cc(C(F)F)n2nc(C(=O)Nc3cccc(S(=O)(=O)N4CCOCC4)c3)nc2n1 | i | i | i | i | i | i | nt
CC1(C(=O)O)CCCN(C(=O)c2ccc3c(c2)C(C)(C)CCC3(C)C)C1 (stereo unspecified) | i | nt | nt | nt | nt | nt | nt
O=[N+]([O-])c1ccc2[nH]c3nc4ccccc4nc3c2c1 | i | i | 38 | i | i | i | i
COc1ccc(NS(=O)(=O)c2cccc(C(=O)NN=Cc3ccc(OC)cc3OC)c2)cc1 | i | i | 26 | i | i | i | i
Nc1ccc(C(=O)C(=O)c2ccc(N)cc2)cc1 | i | i | i | i | i | i | nt
Cc1cccc(NC(=O)CSCC(=O)Nc2cccc3ncccc23)c1 | i | i | i | i | i | i | nt
CC(c1ccccc1)N(NC(=O)C(O)(c1ccccc1)c1ccccc1)C(=O)c1ccccc1 (stereo unspecified) | i | nt | 38.4 | i | i | i | i
SMILES | NSD2 inh | DYRK1A inh | dFosB act-1 | SR-BI HDL uptake | SR-BI uptake up | CDK5 inh | dFosB act-2
COc1ccc2nc(NC(=O)Nc3cccc4ccccc34)sc2c1 | i | i | 57 | i | i | i | i
Cc1ccc(C)c(NC(=O)c2ccccc2NS(=O)(=O)c2cc([N+](=O)[O-])ccc2C)c1 | i | i | 27 | i | i | i | i
CCCn1c(SCC(=O)NCC(=O)Nc2ccc(F)c(F)c2F)nc2ccccc2c1=O | i | nt | 25.8 | i | i | i | i
Cc1ccc(C)c(NC(=O)CSc2nnc(NC(=O)C3CC3)s2)c1 | i | i | 28.2 | i | i | i | i
COc1ccc(NC(=O)CCN2C(=O)c3ccccc3C2=O)c(OC)c1 | i | i | i | i | i | i | nt
Nc1c(S(=O)(=O)c2cccs2)c2nc3ccccc3nc2n1Cc1cccs1 | i | i | 26 | i | i | i | i
CC(=NCCN1CCOCC1)C1=C(O)c2ccccc2C1=O | i | i | i | i | i | i | nt
CCOc1ccc(CCN2C(=S)N([C@@H](CC(C)C)CN3CCCC3CN3C(=S)NC[C@@H]3Cc3ccc(O)cc3)C[C@@H]2Cc2ccccc2)cc1 (stereo partly specified) | nt | nt | 65 | i | i | i | i
CC(C)C1CC(N(C)C)=CC(=S)N1 (stereo unspecified) | i | nt | nt | nt | nt | nt | nt
COCCCNC(=O)c1cc(Nc2ccc(OC)cc2OC)nc2ccccc12 | i | i | i | i | i | i | nt
CCOc1ccccc1NC(=O)Cn1nnc(C(=O)Nc2ccccc2Cl)c1N | i | i | i | i | i | i | nt
Cc1nn(C(=O)CCC(=O)NCc2ccc(OC(C)C)cc2)c2ccccc12 | i | i | i | i | i | i | nt
COc1ccccc1-c1sc2ccccc2c1-c1ccc(OCCN2CCCCC2)cc1 | nt | i | ? | i | i | i | nt
COc1ccc(CNCCC(c2ccc(F)cc2)c2ccc(OC)cc2)cc1 (stereo unspecified) | i | i | 21 | i | i | i | i
COc1ccc(CNC(=O)CSc2nc3c([nH]2)c(=O)n(C)c(=O)n3C)cc1 | i | nt | nt | nt | nt | nt | nt
CC(C)(N[C@@H](Cc1ccccc1)C(=O)NCCCc1ccccc1)C(=O)NCc1ccccc1 | i | nt | nt | nt | nt | nt | nt
O=C(N/N=C/c1ccccn1)c1cc(-c2ccc3ccccc3c2)n[nH]1 | i | i | 18.9 | i | i | i | i
Cc1ccccc1NC(=O)CSc1nnc(-c2cc(-c3ccccc3)n[nH]2)n1N | i | nt | nt | nt | nt | nt | nt
O=C(Nc1ccc(Cl)cc1)c1cnc(-c2ccccc2)nc1-c1ccccc1 | i | i | 22 | i | i | i | i
CC(Sc1nnc2c(n1)[nH]c1ccccc12)C(=O)NC1CCCCC1 (stereo unspecified) | i | i | 22 | i | i | i | i
Cc1ccc(OCc2cc(C(=O)N3CCCC3)no2)cn1 | i | i | i | i | i | i | nt
COc1ccc(-c2c(NC(=O)CC(C)C)n(C)c3ccccc3c2=O)cc1OC | i | i | i | i | i | i | nt
CN(Cc1c(F)cccc1Cl)C(=O)C1=CC=CN2CCS(=O)(=O)N=C12 | i | nt | i | i | i | i | nt
CCC(C)C(NC(=O)c1ccccc1NC(=O)c1ccco1)C(=O)NC1CCCCC1 (stereo unspecified) | i | i | 31 | i | i | i | i
CCOc1ccc(C(=O)Nc2ccc(N3CCN(C)CC3)cc2)cc1[N+](=O)[O-] | i | i | i | i | i | i | nt
O=C(NC1CCC(CC2CCC(NC(=O)C(Cl)Cl)CC2)CC1)C(Cl)Cl (stereo unspecified) | i | nt | 58.5 | i | i | i | i
COc1ccc(NC(=O)n2nc(OC(=O)c3cccs3)cc2N)cc1 | nt | i | i | i | i | i | nt
